Converted amounts (≈) assume the structure as drawn.
Key:
[1] = tested on: Staphylococcus aureus; experiment: Antibacterial activity against 10^5 CFU/mL Staphylococcus aureus MTCC 96 after 24 hrs by disc diffusion technique; assay type: functional
Summary of the method: (§1)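 Disc diffusion on Mueller–Hinton agar poured 5 mm deep. The surface was swabbed with a 10⁵ CFU/mL […] suspension. Filter-paper discs 6.25 mm in diameter were soaked in compound in DMSO and placed on the agar. Plates were incubated 24 h at 37 ± 1 °C, and the inhibition zone was measured in mm. A DMSO disc served as blank.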

[2] = tested on: Staphylococcus aureus; experiment: Antibacterial activity against 10^5 CFU/mL Staphylococcus aureus MTCC 96 after 24 hrs by agar streak dilution method; assay type: functional; conditions: MTCC 96, 24 h
Summary of the method: (§2)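 Agar streak dilution. Stock 100 µg/mL in DMSO; graded amounts were mixed into molten nutrient agar and poured at 4–5 mm depth. Plates carried serial dilutions over […]. About 10⁵ CFU/mL of each bacterium was applied, and plates were incubated at 37 ± 1 °C for 24 h. MIC was read from the dilution series.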

[3] = tested on: Bacillus cereus; experiment: Antibacterial activity against 10^5 CFU/mL Bacillus cereus MTCC 619 after 24 hrs by disc diffusion technique; assay type: functional; summary of the method: as §1
[4] = tested on: Bacillus cereus; experiment: Antibacterial activity against 10^5 CFU/mL Bacillus cereus MTCC 619 after 24 hrs by agar streak dilution method; assay type: functional; conditions: MTCC 619, 24 h; summary of the method: as §2
[5] = tested on: DU-145; experiment: Cytotoxicity against […] human DU145 cells after 48 hrs by SRB assay; assay type: functional; conditions: DU-145, 48 h
Summary of the method: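 SRB assay in DU-145 cells grown in RPMI 1640 with 10% FBS and 2 mM L-glutamine. Cells were plated and held 24 h before addition of four 10-fold concentrations. After 48 h, cells were TCA-fixed, stained with 0.4% SRB and read at 540 nm. GI50, TGI and LC50 were derived against time-zero and control wells; each value is the mean of three experiments.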

[6] = tested on: Escherichia coli; experiment: Antibacterial activity against 10^5 CFU/mL Escherichia coli MTCC 739 after 24 hrs by disc diffusion technique; assay type: functional; summary of the method: as §1
[7] = tested on: Escherichia coli; experiment: Antibacterial activity against 10^5 CFU/mL Escherichia coli MTCC 739 after 24 hrs by agar streak dilution method; assay type: functional; conditions: MTCC 739, 24 h; summary of the method: as §2
[8] = tested on: Pseudomonas aeruginosa; experiment: Antibacterial activity against 10^5 CFU/mL Pseudomonas aeruginosa MTCC 741 after 24 hrs by disc diffusion technique; assay type: functional; summary of the method: as §1
[9] = tested on: Pseudomonas aeruginosa; experiment: Antibacterial activity against 10^5 CFU/mL Pseudomonas aeruginosa MTCC 741 after 24 hrs by agar streak dilution method; assay type: functional; conditions: MTCC 741, 24 h; summary of the method: as §2
[10] = tested on: Klebsiella pneumoniae; experiment: Antibacterial activity against 10^5 CFU/mL Klebsiella pneumoniae MTCC 109 after 24 hrs by disc diffusion technique; assay type: functional; summary of the method: as §1
[11] = tested on: Klebsiella pneumoniae; experiment: Antibacterial activity against 10^5 CFU/mL Klebsiella pneumoniae MTCC 109 after 24 hrs by agar streak dilution method; assay type: functional; conditions: MTCC 109, 24 h; summary of the method: as §2
[12] = tested on: Salmonella typhi; experiment: Antibacterial activity against 10^5 CFU/mL Salmonella typhi MTCC 733 after 24 hrs by disc diffusion technique; assay type: functional, Salmonella enterica subsp. enterica serovar Typhi
Summary of the method: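 Disc diffusion. Mueller-Hinton agar autoclaved 120 °C 30 min, poured 5 mm deep. Surface swabbed with 10⁵ CFU/mL suspension […]. 6.25 mm filter-paper discs soaked in compound in DMSO; DMSO-only disc as blank. Incubated 37 ± 1 °C, 24 h for bacteria or 48 h for fungi. Ciprofloxacin and ketoconazole discs as reference drugs. Inhibition zone measured in mm.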

[13] = tested on: Salmonella typhi; experiment: Antibacterial activity against 10^5 CFU/mL Salmonella typhi MTCC 733 after 24 hrs by agar streak dilution method; assay type: functional, Salmonella enterica subsp. enterica serovar Typhi; conditions: Salmonella enterica, MTCC 733, 24 h
[14] = tested on: Proteus vulgaris; experiment: Antibacterial activity against 10^5 CFU/mL Proteus vulgaris MTCC 1771 after 24 hrs by disc diffusion technique; assay type: functional; summary of the method: as §1
[15] = tested on: Proteus vulgaris; experiment: Antibacterial activity against 10^5 CFU/mL Proteus vulgaris MTCC 1771 after 24 hrs by agar streak dilution method; assay type: functional; conditions: MTCC 1771, 24 h; summary of the method: as §2
[16] = tested on: Shigella flexneri; experiment: Antibacterial activity against 10^5 CFU/mL Shigella flexneri MTCC 1457 after 24 hrs by disc diffusion technique; assay type: functional; summary of the method: as §1
[17] = tested on: Shigella flexneri; experiment: Antibacterial activity against 10^5 CFU/mL Shigella flexneri MTCC 1457 after 24 hrs by agar streak dilution method; assay type: functional; conditions: MTCC 1457, 24 h; summary of the method: as §2
[18] = tested on: Aspergillus niger; experiment: Antifungal activity against 10^5 CFU/mL Aspergillus niger MTCC 282 after 48 hrs by disc diffusion technique; assay type: functional
[19] = tested on: Aspergillus niger; experiment: Antifungal activity against 10^5 CFU/mL Aspergillus niger MTCC 282 after 48 hrs by agar streak dilution method; assay type: functional; conditions: MTCC 282, 48 h
Summary of the method: (§3)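 Agar streak dilution for fungi. Stock 100 µg/mL in DMSO; graded amounts were mixed into molten Sabouraud dextrose agar and poured at 4–5 mm depth. Serial dilutions ran over […]. About 10⁵ CFU/mL inoculum was applied, with incubation at 37 ± 1 °C for 48 h. MIC was read from the dilution series.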

[20] = tested on: Aspergillus fumigatus; experiment: Antifungal activity against 10^5 CFU/mL Aspergillus fumigatus MTCC 343 after 48 hrs by disc diffusion technique; assay type: functional
[21] = tested on: Aspergillus fumigatus; experiment: Antifungal activity against 10^5 CFU/mL Aspergillus fumigatus MTCC 343 after 48 hrs by agar streak dilution method; assay type: functional; conditions: MTCC 343, 48 h; summary of the method: as §3
[22] = tested on: Aspergillus clavatus; experiment: Antifungal activity against 10^5 CFU/mL Aspergillus clavatus MTCC 1323 after 48 hrs by disc diffusion technique; assay type: functional
[23] = tested on: Aspergillus clavatus; experiment: Antifungal activity against 10^5 CFU/mL Aspergillus clavatus MTCC 1323 after 48 hrs by agar streak dilution method; assay type: functional; conditions: MTCC 1323, 48 h; summary of the method: as §3
[24] = tested on: Candida albicans; experiment: Antifungal activity against 10^5 CFU/mL Candida albicans MTCC 183 after 48 hrs by disc diffusion technique; assay type: functional
[25] = tested on: Candida albicans; experiment: Antifungal activity against 10^5 CFU/mL Candida albicans MTCC 183 after 48 hrs by agar streak dilution method; assay type: functional; conditions: MTCC 183, 48 h; summary of the method: as §3

Q: For `N#Cc1ccc(Nc2nc(Oc3ccnc4ccccc34)nc(N3CCCCC3)n2)cc1C(F)(F)F`, which “inhibition zone (IZ)” value [1] is on record?
A: 11 mm

Q: What about the MIC [2] of the same compound?
A: 100 µg/mL (≈ 203 µM)

Q: And the “inhibition zone (IZ)” value [3]?
A: 14 mm

Q: What about the MIC [4] of the same compound?
A: 100 µg/mL (≈ 203 µM)

Q: What about the GI50 [5] of the same compound?
A: 94.9 µM

Q: And the LC50 (concentration giving 50% net cell kill relative to time zero) [5]?
A: > 100 µM

Q: What about the TGI [5] of the same compound?
A: > 100 µM

Q: And the “inhibition zone (IZ)” value [6]?
A: <10 mm

Q: And the MIC [7]?
A: 100 µg/mL (≈ 203 µM)

Q: What about the “inhibition zone (IZ)” value [8] of the same compound?
A: <10 mm

Q: And the MIC [9]?
A: 100 µg/mL (≈ 203 µM)

Q: And the “inhibition zone (IZ)” value [10]?
A: 15 mm

Q: What about the MIC [11] of the same compound?
A: 100 µg/mL (≈ 203 µM)

Q: What about the “inhibition zone (IZ)” value [12] of the same compound?
A: 12 mm

Q: What about the MIC [13] of the same compound?
A: 100 µg/mL (≈ 203 µM)

Q: And the “inhibition zone (IZ)” value [14]?
A: 14 mm

Q: What about the MIC [15] of the same compound?
A: 100 µg/mL (≈ 203 µM)

Q: What about the “inhibition zone (IZ)” value [16] of the same compound?
A: <10 mm

Q: And the MIC [17]?
A: 100 µg/mL (≈ 203 µM)

Q: And the “inhibition zone (IZ)” value [18]?
A: 12 mm

Q: And the MIC [19]?
A: 100 µg/mL (≈ 203 µM)

Q: What about the “inhibition zone (IZ)” value [20] of the same compound?
A: <10 mm

Q: And the MIC [21]?
A: 100 µg/mL (≈ 203 µM)

Q: And the “inhibition zone (IZ)” value [22]?
A: 14 mm

Q: What about the MIC [23] of the same compound?
A: 100 µg/mL (≈ 203 µM)

Q: And the “inhibition zone (IZ)” value [24]?
A: 12 mm

Q: What about the MIC [25] of the same compound?
A: 100 µg/mL (≈ 203 µM)

Q: What does the source list for `N#Cc1ccc(Nc2nc(Oc3ccnc4ccccc34)nc(N3CCN(c4ccc(F)cc4)CC3)n2)cc1C(F)(F)F`?
A: inhibition zone (IZ) [1]: 25 mm; MIC [2]: 25 µg/mL (≈ 42.6 µM); inhibition zone (IZ) [3]: 26 mm; MIC [4]: 6.25 µg/mL (≈ 10.7 µM); GI50 [5]: > 100 µM; LC50 (concentration giving 50% net cell kill relative to time zero) [5]: > 100 µM; TGI [5]: > 100 µM; inhibition zone (IZ) [6]: 22 mm; MIC [7]: 50 µg/mL (≈ 85.2 µM); inhibition zone (IZ) [8]: 23 mm; MIC [9]: 25 µg/mL (≈ 42.6 µM); inhibition zone (IZ) [10]: 23 mm; MIC [11]: 25 µg/mL (≈ 42.6 µM); inhibition zone (IZ) [12]: 24 mm; MIC [13]: 25 µg/mL (≈ 42.6 µM); inhibition zone (IZ) [14]: 24 mm; MIC [15]: 25 µg/mL (≈ 42.6 µM); inhibition zone (IZ) [16]: 21 mm; MIC [17]: 50 µg/mL (≈ 85.2 µM); inhibition zone (IZ) [18]: 26 mm; MIC [19]: 12.5 µg/mL (≈ 21.3 µM); inhibition zone (IZ) [20]: 24 mm; MIC [21]: 50 µg/mL (≈ 85.2 µM); inhibition zone (IZ) [22]: 25 mm; MIC [23]: 50 µg/mL (≈ 85.2 µM); inhibition zone (IZ) [24]: 24 mm; MIC [25]: 50 µg/mL (≈ 85.2 µM)

Q: `COc1cccc2c1C(=O)c1c(O)c3c(c(O)c1C2=O)C[C@@](O)(C(=O)CO)C[C@@H]3O[C@H]1C[C@H](N)[C@H](O)[C@H](C)O1` [DOXORUBICIN] was tested. Which GI50 [5] did it give?
A: < 0.1 µM

Q: And the TGI [5]?
A: > 100 µM

Q: How did the “inhibition zone (IZ)” value [1] turn out when `N#Cc1ccc(Nc2nc(Oc3ccnc4ccccc34)nc(N3CCN(c4ccccn4)CC3)n2)cc1C(F)(F)F` was run?
A: 21 mm

Q: And the MIC [2]?
A: 100 µg/mL (≈ 176 µM)

Q: And the “inhibition zone (IZ)” value [3]?
A: 19 mm

Q: And the MIC [4]?
A: 100 µg/mL (≈ 176 µM)

Q: What about the GI50 [5] of the same compound?
A: 85.9 µM

Q: What about the LC50 (concentration giving 50% net cell kill relative to time zero) [5] of the same compound?
A: > 100 µM

Q: What about the TGI [5] of the same compound?
A: > 100 µM

Q: And the “inhibition zone (IZ)” value [6]?
A: 19 mm

Q: What about the MIC [7] of the same compound?
A: 100 µg/mL (≈ 176 µM)

Q: What about the “inhibition zone (IZ)” value [8] of the same compound?
A: 16 mm

Q: What about the MIC [9] of the same compound?
A: 100 µg/mL (≈ 176 µM)

Q: And the “inhibition zone (IZ)” value [10]?
A: 17 mm

Q: What about the MIC [11] of the same compound?
A: 100 µg/mL (≈ 176 µM)

Q: And the “inhibition zone (IZ)” value [12]?
A: 15 mm

Q: What about the MIC [13] of the same compound?
A: 100 µg/mL (≈ 176 µM)

Q: And the “inhibition zone (IZ)” value [14]?
A: 16 mm

Q: And the MIC [15]?
A: 100 µg/mL (≈ 176 µM)

Q: And the “inhibition zone (IZ)” value [16]?
A: 16 mm

Q: And the MIC [17]?
A: 100 µg/mL (≈ 176 µM)

Q: And the “inhibition zone (IZ)” value [18]?
A: <10 mm

Q: What about the MIC [19] of the same compound?
A: 100 µg/mL (≈ 176 µM)

Q: What about the “inhibition zone (IZ)” value [20] of the same compound?
A: 12 mm

Q: And the MIC [21]?
A: 100 µg/mL (≈ 176 µM)

Q: What about the “inhibition zone (IZ)” value [22] of the same compound?
A: <10 mm

Q: What about the MIC [23] of the same compound?
A: 100 µg/mL (≈ 176 µM)

Q: What about the “inhibition zone (IZ)” value [24] of the same compound?
A: 13 mm

Q: And the MIC [25]?
A: 100 µg/mL (≈ 176 µM)

Reference: ChEMBL document CHEMBL1828552, “Synthesis and studies of novel 2-(4-cyano-3-trifluoromethylphenyl amino)-4-(quinoline-4-yloxy)-6-(piperazinyl/piperidinyl)-s-triazines as potential antimicrobial, antimycobacterial and anticancer agents” (2011)
